Measured values taken from ChEMBL document CHEMBL3826914, “Selective photodepletion of malignant T cells in extracorporeal photopheresis with selenorhodamine photosensitizers” (Bioorg Med Chem, 2016).
Calls of active or inactive are those of the source. The calls are words filed in the database; no cut-off is given here.

Key:
[1] = Drug extrusion in human CD4 positive cells assessed as change in mean fluorescence intensity at 5 x 10^-8 M preincubated for 20 mins followed by growth in photosensitizer-free media for 30 mins by flow cytometric analysis relative to control; format: cell-based; conditions: 0.5 h, 0.05 µM
[2] = (§1) Phototoxicity human CD8 positive cells co-cultured with GFP expressing human HUT78 cells assessed as cell survival at 7.5 x 10^-8 M preincubated 20 mins in photosensitizer media followed by growth in photosensitizer-free media for 30 mins measured 18 hrs after exposure to 5 J/cm2 irradiation by FACS analysis; format: cell-based; conditions: read-out: Survival
How it was run: (§2)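 Non-stimulated PBMCs from healthy donors (Ficoll-separated) were mixed 5:1 with GFP-transfected, sorted (>98%) HUT-78 cells. Cells took up 7.5×10^-8 M photosensitizer for 20 min, then spent 30 min in dye-free medium. They were exposed to 5 J cm^-2 light (600 nm LED) with rotation at 180 rpm. Survival was gated by FACS (GFP, CD3, CD4, CD8) 18 h later versus non-irradiated controls. Triplicate; mean ± SEM.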

[3] = Dark toxicity against human HUT78 cells assessed as reduction in cell viability preincubated for 1 hr in dark after 48 hrs by MTT assay; format: cell-based; conditions: read-out: LD50
How it was run: (§3)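 HUT-78 cells in RPMI 1640 with 10% FBS, 1% HEPES and 1% penicillin-streptomycin were plated at 7.5×10^4 per well and grown 24 h. Dye was added to final 5×10^-8 to 5×10^-7 M, then 1 h in the dark. Plates were kept dark or irradiated with a 633 ± 2 nm dye laser at ~3.2 mW cm^-2 to 0.5, 1.0 or 2.0 J cm^-2. Medium was replaced, 48 h at 37 °C, then MTT read at 570 nm. Triplicate runs; EC50/LD50 by sigmoidal variable-slope fit.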

ABCB1 [4] = assay: Passive permeability in dog MDCK2-MDR1 cells expressing ABCB1 at 5 uM after 30 mins in presence of compound 15 by LC-MS/MS analysis; format: ADME, cell-based, Canis lupus familiaris, MDCK-II; conditions: MDCK-MDR1, with compound 15 (concentration not stated), read-out: permeability
How it was run: (§4)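 MDR1-transfected MDCKII cells (passage 16–42) were seeded at 50,000 cells cm^-2 on Transwell filters and used on day 6. Monolayers were rinsed in DPBS with 10^-2 M HEPES, pH 7.4, at 37 °C. They were preincubated 30 min in 4.3 mg/mL BSA/DPBSH with or without 5×10^-6 M P-gp inhibitor. 5 μM dye was added apically or basolaterally and samples taken after 1 h at 37 °C with nutation. Quantitation was by LC-MS/MS; P_passive is the mean of P_AB and P_BA under full inhibition. Mean ± SD.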

[5] = Drug extrusion in human CD3 positive cells assessed as change in mean fluorescence intensity at 5 x 10^-8 M preincubated for 20 mins followed by growth in photosensitizer-free media for 30 mins by flow cytometric analysis relative to control; format: cell-based; conditions: 0.5 h, 0.05 µM
HuT78 [6] = assay: Phototoxicity against human HUT78 cells assessed as reduction in cell viability preincubated for 1 hr in dark before exposure to 1 J/cm2 irradiation after 48 hrs by MTT assay; format: functional, cell-based; how it was run: as §3
[7] = Drug uptake in human HUT78 cell mitochondria by MTG-based bright field microscopic analysis; format: ADME
How it was run: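 HUT-78 cells (5×10^5 in 0.5 mL medium) were incubated 15 min with 2×10^-7 M dye together with 5×10^-7 M MitoTracker Green. They were centrifuged and analysed by ImageStream imaging flow cytometry, with MTG excited at 488 nm (480–560 nm channel) and dye excited at 561 nm (642–745 nm channel). Colocalisation was given as the bright detail similarity score, mean ± SD over cells.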

HuT78 [8] = assay: Phototoxicity against human HUT78 cells assessed as reduction in cell viability preincubated for 1 hr in dark at 5 x 10^-8M before exposure to 0.5 to 2 J/cm2 irradiation after 48 hrs by MTT assay; format: functional, cell-based; how it was run: as §3
HuT78 [9] = assay: Drug uptake in GFP expressing human HUT78 cells co-cultured with non-stimulated human PBMC cells assessed as change in mean fluorescence intensity at 7.5 x 10^-8 M after 20 mins followed by growth in photosensitizer-free media for 30 mins by flow cytometric analysis relative to control; format: cell-based; conditions: hut78, 0.5 h, 0.075 µM
[10] = Drug extrusion in SEB-stimulated human CD25 positive cells assessed as change in mean fluorescence intensity at 5 x 10^-8 M preincubated for 20 mins followed by growth in photosensitizer-free media for 30 mins by flow cytometric analysis relative to control; conditions: 0.5 h, 0.05 µM
ABCB1 [11] = assay: Permeability from basolateral to apical side in dog MDCK2-MDR1 cells expressing ABCB1 at 5 uM after 30 mins in presence of compound 15 by LC-MS/MS analysis; format: ADME, cell-based, Canis lupus familiaris, MDCK-II; conditions: MDCK-MDR1, with compound 15 (concentration not stated), read-out: permeability; how it was run: as §4
ABCB1 [12] = assay: Permeability from apical to basolateral side in dog MDCK2-MDR1 cells expressing ABCB1 at 5 uM after 30 mins in absence of compound 15 by LC-MS/MS analysis; format: ADME, cell-based, Canis lupus familiaris, MDCK-II; conditions: MDCK-MDR1, read-out: permeability; how it was run: as §4
HuT78 [13] = conditions: human, hut78, 0.5 h, 0.075 µM
HuT78 [14] = conditions: human, hut78, 0.5 h, 0.075 µM; remark: listed apart in the source
[15] = as §1, with “CD4” for “CD8”; format: cell-based; conditions: read-out: Survival; how it was run: as §2
[16] = Drug extrusion in human CD8 positive cells assessed as change in mean fluorescence intensity at 5 x 10^-8 M preincubated for 20 mins followed by growth in photosensitizer-free media for 30 mins by flow cytometric analysis relative to control; format: cell-based; conditions: 0.5 h, 0.05 µM
[17] = as §1, with “CD3” for “CD8”; format: cell-based; conditions: read-out: Survival; how it was run: as §2
[18] = Drug extrusion in SEB-stimulated human CD25 negative cells assessed as change in mean fluorescence intensity at 5 x 10^-8 M preincubated for 20 mins followed by growth in photosensitizer-free media for 30 mins by flow cytometric analysis relative to control; conditions: 0.5 h, 0.05 µM
[19] = Drug extrusion in SEB-stimulated human CD25 positive cells assessed as mean fluorescence intensity at 5 x 10^-8 M preincubated for 20 mins followed by growth in photosensitizer-free media for 30 mins by flow cytometric analysis relative to control; conditions: 0.5 h, 0.05 µM
ABCB1 [20] = assay: Permeability from basolateral to apical side in dog MDCK2-MDR1 cells expressing ABCB1 at 5 uM after 30 mins in absence of compound 15 by LC-MS/MS analysis; format: ADME, cell-based, Canis lupus familiaris, MDCK-II; conditions: MDCK-MDR1, read-out: permeability; how it was run: as §4
[21] = Drug uptake in SEB-stimulated human CD25 positive cells assessed as mean fluorescence intensity at 5 x 10^-8 M preincubated for 20 mins followed by growth in photosensitizer-free media for 30 mins by flow cytometric analysis relative to control; conditions: 0.5 h, 0.05 µM
[22] = Drug extrusion in SEB-stimulated human CD25 negative cells assessed as mean fluorescence intensity at 5 x 10^-8 M preincubated for 20 mins followed by growth in photosensitizer-free media for 30 mins by flow cytometric analysis relative to control; conditions: 0.5 h, 0.05 µM
[23] = Drug uptake in SEB-stimulated human CD25 negative cells assessed as mean fluorescence intensity at 5 x 10^-8 M preincubated for 20 mins followed by growth in photosensitizer-free media for 30 mins by flow cytometric analysis relative to control; conditions: 0.5 h, 0.05 µM
ABCB1 [24] = assay: Permeability from apical to basolateral side in dog MDCK2-MDR1 cells expressing ABCB1 at 5 uM after 30 mins in presence of compound 15 by LC-MS/MS analysis; format: ADME, cell-based, Canis lupus familiaris, MDCK-II; conditions: MDCK-MDR1, with compound 15 (concentration not stated), read-out: permeability; how it was run: as §4
HuT78 [25] = assay: as §1, with “in” for “human CD8 positive cells co-cultured with”, “HUT78 cells co-cultured with human PBMC” for “HUT78”; format: functional; conditions: HuT78, light or radiation study, read-out: Survival; how it was run: as §2

With `O=C(c1ccc(C2=c3cc4c5c(c3[Se]c3c2cc2c6c3CCCN6CCC2)CCC[N+]=5CCC4)s1)N1CCCCC1.[Cl-]` the Activity [1] was 59.1%, the viability at 18 h, 0.075 µM [2] was 78% and the CC50 at 48 h [3] was 0.73 µM. For the same compound, the Papp at 0.5 h, 5 µM (ABCB1 [4]) was 2 nm/s, the Activity [5] was 54.6% and the Activity (HuT78 [6]) was “Dose-dependent effect”. For the same compound, the EC50 (HuT78 [6]; HuT78, light or radiation study) was 0.07 µM, the Drug uptake [7] was “Active” and the Activity (HuT78 [8]) was “Active”. For the same compound, the Activity (HuT78 [9]) was 55.7%, the Activity [10] was 39.9% and the Papp B→A at 0.5 h, 5 µM (ABCB1 [11]) was 4.8 nm/s. For the same compound, the Papp A→B at 0.5 h, 5 µM (ABCB1 [12]) was 2.1 nm/s, the Flu intensity (HuT78 [13]) was 6800 a.u and the Flu intensity (HuT78 [14]) was 4500 a.u. It also gave a viability at 18 h, 0.075 µM [15] of 63.3%, an Activity [16] of 69% and a viability at 18 h, 0.075 µM [17] of 62.1%. It also gave an Activity [18] of 59.8%, a Flu intensity [19] of 4500 a.u and a Papp B→A at 0.5 h, 5 µM (ABCB1 [20]) of 78 nm/s. It also gave a Flu intensity [21] of 7510 a.u, a Flu intensity [22] of 580 a.u and a Flu intensity [23] of 1450 a.u. For the same compound, the Papp A→B at 0.5 h, 5 µM (ABCB1 [24]) was 0.24 nm/s and the viability at 0.075 µM (HuT78 [25]) was 3.9%.
